The record followed here is PubChem BioAssay.

Experiment [1] can be described thus: reducers of endogenous Her2 protein level, primary screen, SKBR3 breast tumor cells, AlphaScreen, ATP viability (AID 461;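 active means Her2 level under about 52% in both replicate screens, with viability over 70% of control, limit read from the data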;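 on Her2 level: lower value means less Her2 protein in the cells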;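 on viability: percent of carrier control wells set as 100% viability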). As to conditions: 18-24 h, measured here: SKBR3 viability, ATP luminescence, at 10 µM. A general note: Bead proximity is the source of the signal in Alpha formats.
Experiment [2] has as its target Receptor tyrosine-protein kinase erbB-2 (Homo sapiens) (UniProt P04626). The experiment is described as above. As to conditions: 18-24 h, at 10 µM, stronger effect = lower value.
The nature of experiment [3]: SK-BR-3 cell growth inhibitors, pilot screen, 24 h, human (AID 572;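 active means viability at or below 10% of carrier control in both of two separate runs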;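 further: compound exposure lasted between 18 and 24 h rather than exactly 24 h; 100% = carrier-treated control wells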). As to conditions: SK-BR-3 viability, CellTiter-Glo luminescence, at 10 µM, stronger effect = lower value. On the technique in general: ATP-based viability assays read luminescence as a measure of living cells.
A short description of experiment [4]: HUVEC growth inhibition – cell-based, human, primary screen (AID 575;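 active means viability at or below 30% in both replicate assays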;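 further: 100% = median of untreated cell wells with 0.1% DMSO on each plate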). As to conditions: HUVEC proliferation, CellTiter-Glo luminescence, 72 h; at 10 µM; stronger effect = lower value. The procedure, abridged:
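material = primary HUVEC, no more than 12 passages | input = 1250 cells per well | controls = vehicle and MePR control wells | measured by = CTG luminescence | times = 72 h compound incubation | format = collagen-coated 384-well format | read-out = % viability vs DMSO wells | doses = single 10 µM dose, 0.1% DMSO, from 5x medium stock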

The nature of experiment [5]: growth inhibitors of H69AR lung tumor, primary screen, human, duplicate replicates (AID 580).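 Further: 100% = mean luminescence of untreated wells and 0% = no signal.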 As to conditions: H69AR lung tumor cells viability, ATP luminescence, 72 h; at 10 µM; stronger effect = lower value.
Experiment [6] is described as follows: reversal of MRP1-mediated doxorubicin resistance, pilot screen, H69AR cells, doxorubicin co-treatment (AID 601;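 active means viability loss from added drug above about 55%, and viability with drug at most 40%, in both replicates, limit read from the data, passing the limit was not always enough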). As to conditions: CellTiter-Glo, 72 h, at 10 µM; for differential viability (reversal): stronger effect = higher value.
The nature of experiment [7]: 384-well plate pilot, post-Golgi transport modulator project, inhibition of yeast transport mutant growth (AID 636; in the data active means inhibition above about 31%). As to conditions: absorbance 615 nm, about 18 h, stronger effect = higher value.
Experiment [8] in a line: growth suppression of yeast trafficking mutant, preliminary HTS, modulators of trafficking downstream of Golgi apparatus project, 1536-format plate, OD 615 nm (AID 637; in the data active means inhibition above about 30%). As to conditions: yeast transport mutant growth, absorbance 615 nm, 18 h; stronger effect = higher value.
[9] abbreviates: H69AR cells + 2 uM doxorubicin, measured here: viability with 2 uM doxorubicin, stronger effect = lower value.
[10] abbreviates: H69AR cells, compound alone cytotoxicity.

The source made the active and inactive calls.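 How the source made its calls, unless noted: active means viability at or under a set limit in both replicates, limit being median viability minus 3 SD (cut at about 48% in these data, passing the limit was not always enough); inconclusive means at or under the limit in just one replicate; inactive means at or above the limit in both replicates.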

Chain of Receptor tyrosine-protein kinase erbB-2 (Homo sapiens) (P04626 whole entry, looked up): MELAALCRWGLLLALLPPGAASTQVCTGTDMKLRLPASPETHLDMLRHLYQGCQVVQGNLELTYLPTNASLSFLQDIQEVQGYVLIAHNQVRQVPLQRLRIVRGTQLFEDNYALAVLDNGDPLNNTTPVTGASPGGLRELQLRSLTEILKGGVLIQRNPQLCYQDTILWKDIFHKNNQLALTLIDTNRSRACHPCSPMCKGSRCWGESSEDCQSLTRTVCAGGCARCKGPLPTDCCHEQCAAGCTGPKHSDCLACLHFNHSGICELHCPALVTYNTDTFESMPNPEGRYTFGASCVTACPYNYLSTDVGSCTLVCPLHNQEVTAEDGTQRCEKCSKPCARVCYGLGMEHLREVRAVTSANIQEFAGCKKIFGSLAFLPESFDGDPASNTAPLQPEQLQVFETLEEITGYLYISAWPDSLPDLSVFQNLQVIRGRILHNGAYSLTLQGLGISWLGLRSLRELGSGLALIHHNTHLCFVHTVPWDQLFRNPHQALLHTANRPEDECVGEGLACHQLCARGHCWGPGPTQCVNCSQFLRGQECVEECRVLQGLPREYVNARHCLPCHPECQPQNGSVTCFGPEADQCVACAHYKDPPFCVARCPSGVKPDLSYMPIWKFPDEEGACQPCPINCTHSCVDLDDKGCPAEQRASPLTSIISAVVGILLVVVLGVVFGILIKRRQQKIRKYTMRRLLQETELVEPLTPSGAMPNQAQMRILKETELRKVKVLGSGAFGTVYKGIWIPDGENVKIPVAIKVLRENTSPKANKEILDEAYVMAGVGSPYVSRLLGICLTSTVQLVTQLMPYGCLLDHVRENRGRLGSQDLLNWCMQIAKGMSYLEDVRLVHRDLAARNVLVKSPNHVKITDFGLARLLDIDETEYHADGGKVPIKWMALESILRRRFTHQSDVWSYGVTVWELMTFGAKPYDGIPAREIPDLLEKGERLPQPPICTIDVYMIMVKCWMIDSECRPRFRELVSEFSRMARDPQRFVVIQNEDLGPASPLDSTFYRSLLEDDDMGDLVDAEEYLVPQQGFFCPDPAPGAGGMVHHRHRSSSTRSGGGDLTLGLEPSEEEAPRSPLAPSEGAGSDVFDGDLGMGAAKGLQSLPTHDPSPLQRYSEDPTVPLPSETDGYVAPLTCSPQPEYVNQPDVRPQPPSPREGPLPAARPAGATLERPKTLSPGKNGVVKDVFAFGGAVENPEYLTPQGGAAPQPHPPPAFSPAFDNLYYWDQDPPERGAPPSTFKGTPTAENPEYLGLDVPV

As usually defined, the viability is a read-out of living cells in per cent, often relative to untreated cells. By inhibition is commonly meant the drop in the measured response relative to a control, in per cent. For the molecule `CCOCCCNC(=O)c1c[nH]c2ccc(S(=O)(=O)Nc3cccc(OC)c3)cc2c1=O`, the viability in experiment [1] was 108%; in experiment [3], 108% (inactive); in experiment [4] it was 83.4% (inactive); in experiment [5] it was 99.9% (inactive); in experiment [6] (setting [9]), 93.3%; in experiment [6] (setting [10]) it was 99.9%. The Her2 level in experiment [2] was 106% (inactive). In experiment [6] (H69AR cells + 2 uM doxorubicin), the differential viability (reversal) was 6.57% (inactive). In addition, the inhibition was -5.66% (inactive) in experiment [7] and -8.71% (inactive) in experiment [8].

In the case of `CCSC1(SCC)N=C(N)C2(C#N)C(c3ccccc3)NC(C)=C(C)C12C#N` (stereo not given), the viability in experiment [1] was 95%; in experiment [3], 95% (inactive); in experiment [4], 81.4% (inactive); in experiment [5], 93.3% (inactive); in experiment [6] (setting [9]), 74.1%; in experiment [6] (setting [10]), 93.3%. In addition, in experiment [2], the Her2 level was 85.5% (inactive). Further, in experiment [6] (H69AR cells + 2 uM doxorubicin), the differential viability (reversal) was 19.2% (inactive). In addition, the inhibition is -5.07% (inactive) in experiment [7] and -2.79% (inactive) in experiment [8].

For `Cc1cc(C)c2c(C)nn(C3CCCCC3)c2n1`, the viability was 81.5% in experiment [1]; 81.5% (inactive) in experiment [3]; 80.8% (inactive) in experiment [4]; 95.5% (inactive) in experiment [5]; 83.2% in experiment [6] (setting [9]); 95.5% in experiment [6] (setting [10]). For the same molecule, the Her2 level in experiment [2] was 114% (inactive). The differential viability (reversal) in experiment [6] (H69AR cells + 2 uM doxorubicin) is 12.3% (inactive). Besides, the results for the inhibition in experiment [7] and in experiment [8] were 6.62% (inactive) and 14.1% (inactive), respectively.

Regarding `CCOC(=O)c1c(C)c(C(=O)NCCN2CCOCC2)c(C)n1C`, the viability is 89.5% in experiment [1]; 89.5% (inactive) in experiment [3]; 107% (inactive) in experiment [4]; 86.7% (inactive) in experiment [5]; 90.5% in experiment [6] (setting [9]); 86.7% in experiment [6] (setting [10]). Moreover, the Her2 level in experiment [2] was 91% (inactive). Further, the differential viability (reversal) in experiment [6] (H69AR cells + 2 uM doxorubicin) is -3.83% (inactive). Moreover, the inhibition in experiment [7] was -10.7% (inactive); in experiment [8] it was 1.11% (inactive).

For the molecule `O=C(C1CCCN(S(=O)(=O)c2cnc[nH]2)C1)N1CCN(c2ccc(Cl)cc2)CC1` (stereo not given), the viability in experiment [1] was 85.5%; in experiment [3] it was 85.5% (inactive); in experiment [4], 110% (inactive); in experiment [5], 111% (inactive); in experiment [6] (setting [9]), 96%; in experiment [6] (setting [10]), 111%. The Her2 level in experiment [2] is 93% (inactive). Moreover, the differential viability (reversal) in experiment [6] (H69AR cells + 2 uM doxorubicin) is 14.8% (inactive). The results for the inhibition in experiment [7] and in experiment [8] were -0.13% (inactive) and -4.92% (inactive), respectively.

On to `Cc1ccc(-c2noc(CCC(=O)N3CCN(c4cccc(C(F)(F)F)c4)CC3)n2)cc1`, for which the viability in experiment [1] is 87.5%; in experiment [3], 87.5% (inactive); in experiment [4], 71.2% (inactive); in experiment [5], 93.1% (inactive); in experiment [6] (setting [9]), 96.8%; in experiment [6] (setting [10]), 93.1%. In experiment [2], the Her2 level was 91% (inactive). Further, in experiment [6] (H69AR cells + 2 uM doxorubicin), the differential viability (reversal) is -3.76% (inactive). The inhibition in experiment [7] is -3.95% (inactive); in experiment [8], -2.67% (inactive).

As for `CC(=O)N(C(C)=O)c1c(C#N)c(C)n(-c2ccccc2)c1C(=O)c1ccccc1`, the viability in experiment [1] was 86.5%; in experiment [3], 86.5% (inactive); in experiment [4] it was 78.4% (inactive); in experiment [5], 77.9% (inactive); in experiment [6] (setting [9]), 87%; in experiment [6] (setting [10]) it was 77.9%. For the same molecule, the Her2 level in experiment [2] is 88% (inactive). The differential viability (reversal) in experiment [6] (H69AR cells + 2 uM doxorubicin) was -9.1% (inactive). Moreover, the inhibition in experiment [7] is -2.53% (inactive); in experiment [8], -2.58% (inactive).

Consider `Cn1c(C(=O)N2CCCC(C(=O)NCCCc3ccccc3)C2)cc2sccc21` (stereo not given), for which the viability in experiment [1] was 98%; in experiment [3], 98% (inactive); in experiment [4] it was 80.9% (inactive); in experiment [5], 82.3% (inactive); in experiment [6] (setting [9]) it was 98.7%; in experiment [6] (setting [10]), 82.3%. Besides, the Her2 level in experiment [2] was 83.5% (inactive). Further, the differential viability (reversal) in experiment [6] (H69AR cells + 2 uM doxorubicin) was -16.3% (inactive). The inhibition was -1.28% (inactive) in experiment [7] and -1.17% (inactive) in experiment [8].

With `CCN=C1SC(CC(=O)Nc2ccccc2)C(=O)N1CC` (stereo not given), the viability was 98.5% in experiment [1]; 98.5% (inactive) in experiment [3]; 122% (inactive) in experiment [4]; 105% (inactive) in experiment [5]; 94.9% in experiment [6] (setting [9]); 105% in experiment [6] (setting [10]). Besides, in experiment [2], the Her2 level was 91.5% (inactive). Further, the differential viability (reversal) in experiment [6] (H69AR cells + 2 uM doxorubicin) was 10% (inactive). Also, the inhibition in experiment [7] is -1.92% (inactive); in experiment [8], -1.33% (inactive).

For `Cc1csc2ncc(C(=O)N3CCc4ccccc43)c(=O)n12`, the viability in experiment [1] was 95.5%; in experiment [3], 95.5% (inactive); in experiment [4], 86% (inactive); in experiment [5] it was 89% (inactive); in experiment [6] (setting [9]), 92.5%; in experiment [6] (setting [10]) it was 89%. In experiment [2], the Her2 level is 109% (inactive). For the same molecule, the differential viability (reversal) in experiment [6] (H69AR cells + 2 uM doxorubicin) is -3.54% (inactive). The figures for the inhibition in experiment [7] and in experiment [8] were -7.2% (inactive) and 4% (inactive), respectively.

Turning to `CCc1cc(=O)oc2c(CN3CCN(C)CC3)c(O)c(Cl)cc12`, the viability in experiment [1] was 107%; in experiment [3] it was 107% (inactive); in experiment [4], 92.6% (inactive); in experiment [5] it was 98.4% (inactive); in experiment [6] (setting [9]), 91.8%; in experiment [6] (setting [10]), 98.4%. The Her2 level in experiment [2] is 93.5% (inactive). The differential viability (reversal) in experiment [6] (H69AR cells + 2 uM doxorubicin) was 6.53% (inactive). Moreover, the inhibition in experiment [7] is -2.5% (inactive); in experiment [8], -3.61% (inactive).

For the molecule `O=C(CN1C(=O)c2ccccc2S1(=O)=O)NCc1ccccn1`, the viability is 94% in experiment [1]; 94% (inactive) in experiment [3]; 86.1% (inactive) in experiment [4]; 98.5% (inactive) in experiment [5]; 97.8% in experiment [6] (setting [9]); 98.5% in experiment [6] (setting [10]). The Her2 level in experiment [2] is 92% (inactive). For the same molecule, in experiment [6] (H69AR cells + 2 uM doxorubicin), the differential viability (reversal) was 0.67% (inactive). The inhibition in experiment [7] is -1.43% (inactive); in experiment [8] it was 1.11% (inactive).

With `C/C=C/Cn1c(Br)nc2c1c(=O)[nH]c(=O)n2C`, the viability in experiment [1] is 101%; in experiment [3], 101% (inactive); in experiment [4] it was 90.7% (inactive); in experiment [5] it was 93.5% (inactive); in experiment [6] (setting [9]), 86.3%; in experiment [6] (setting [10]), 93.5%. Besides, the Her2 level in experiment [2] is 91% (inactive). In addition, in experiment [6] (H69AR cells + 2 uM doxorubicin), the differential viability (reversal) was 7.23% (inactive). Besides, the inhibition in experiment [7] was -6.53% (inactive); in experiment [8], 0.16% (inactive).

Turning to `COc1cccc(-c2cc(C(=O)N3CCc4ccccc4C3)no2)c1`, the viability was 99.5% in experiment [1]; 99.5% (inactive) in experiment [3]; 67.7% (inactive) in experiment [4]; 96.8% (inactive) in experiment [5]; 103% in experiment [6] (setting [9]); 96.8% in experiment [6] (setting [10]). For the same molecule, the Her2 level in experiment [2] is 104% (inactive). Also, in experiment [6] (H69AR cells + 2 uM doxorubicin), the differential viability (reversal) is -5.97% (inactive). Moreover, the inhibition in experiment [7] is -8.51% (inactive); in experiment [8], -4.59% (inactive).
